# Measured values from different studies.
# Compare with care: the assays were run in different laboratories. pKi: −log10 of the molar value.
# Target: Adenosine receptor A2a (ADORA2A, Homo sapiens, UniProt P29274)
# Effect on: ligand displacement
# Method: radioligand
SMILES,setting,pKi
CCCCN1CCCn2c1nc1c2c(=O)n(CCC)c(=O)n1CCC,cell membranes,5.86
c1ccc2[nH]c(-c3nc4ccccc4[nH]3)nc2c1,cell membranes,6.85
Nc1nc(I)nc2c1ncn2[C@H]1[C@H](O)[C@H](O)[C@]2(CCl)C[C@H]12,,5.27
c1coc(-c2nc3cc(CCN4CCCCC4)ccc3o2)c1,cell membranes,5.15
Nc1nc(-c2ccccc2)nn1C(=O)CCc1ccccc1,cell membranes,5.70
C=CN1CCCn2c1nc1c2c(=O)n(C)c(=O)n1C,cell membranes,< 5.00
CCNC(=O)C1OC(n2cnc3c(N)nc(NN=CC4CCC=CO4)nc32)C(O)C1O (centres unmarked),,7.63
C#CCCCCC(=O)NCCNC(=O)COc1ccc(-c2nc3c([nH]2)c(=O)n(CCC)c(=O)n3CCC)cc1,cell membranes,7.63
Cc1cccc(-c2nc(N)n(C(=O)CCc3ccccc3)n2)c1,cell membranes,6.60
c1coc(-c2nc3cc(CN4CCCCC4)ccc3o2)c1,cell membranes,4.72
CNC(=O)[C@@]12C[C@@H]1[C@@H](n1cnc3c(NCc4cccc(C#CCCCCCc5cn(-c6ccc(F)c(N)c6)nn5)c4)nc(Cl)nc31)[C@H](O)[C@@H]2O,cell membranes,6.26
